Data on five compounds can be found in ChEMBL document CHEMBL1944570, “Discovery of 4''-ether linked azithromycin-quinolone hybrid series: influence of the central linker on the antibacterial activity” (ACS Med Chem Lett, 2011).

Holding throughout (type): functional
The test system of assay [1] is Streptococcus pyogenes. Briefly: Antibacterial activity against erythromycin-susceptible Streptococcus pyogenes by agar microdilution method. The method in brief:
(§1)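 MIC by agar microdilution following NCCLS standards; strains drawn from the PLIVA Research Institute culture collection. MIC reported in μg/mL.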

The subject of assay [2] is Staphylococcus aureus. Briefly: Antibacterial activity against ciprofloxacin-resistant Staphylococcus aureus by agar microdilution method. A digest of the protocol:
as §1

The test system of assay [3] is Streptococcus pyogenes. Briefly: Antibacterial activity against constitutive MLS resistant Streptococcus pyogenes by agar microdilution method. A digest of the protocol: as §1
The subject of another assay is Haemophilus influenzae. Briefly: Antibacterial activity against Haemophilus influenzae B0529 by agar microdilution method. The method in brief: (§2)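 Agar microdilution MIC per NCCLS standards against strains from the Pliva Research Institute culture collection; values in µg/mL. Panel included erythromycin-susceptible strains and strains with inducible or constitutive MLS resistance.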

For assay [4], the system named is Streptococcus pyogenes. Briefly: Antibacterial activity against efflux mediated macrolide resistant Streptococcus pyogenes by agar microdilution method. The method in brief: as §1
The test system of assay [5] is Streptococcus pneumoniae. Briefly: Antibacterial activity against erythromycin-susceptible Streptococcus pneumoniae by agar microdilution method. A digest of the protocol:
as §1

Assay [6] concerns Staphylococcus aureus. Briefly: Antibacterial activity against Staphylococcus aureus with inducible resistance to MLS by agar microdilution method. A digest of the protocol:
as §1

Assay [7] deals with Streptococcus pneumoniae. In words: Antibacterial activity against constitutive MLS resistant Streptococcus pneumoniae by agar microdilution method. The method in brief: as §1
The test system of assay [8] is Staphylococcus aureus. In words: Antibacterial activity against constitutive MLS resistant Staphylococcus aureus by agar microdilution method. The method in brief: as §1
Another assay concerns Moraxella catarrhalis. In words: Antibacterial activity against Moraxella catarrhalis by agar microdilution method. A digest of the protocol: as §2
Assay [9] deals with Streptococcus pyogenes. Briefly: Antibacterial activity against Streptococcus pyogenes with inducible resistance to MLS by agar microdilution method. A digest of the protocol: as §1
The subject of assay [10] is Staphylococcus aureus. Briefly: Antibacterial activity against erythromycin-susceptible Staphylococcus aureus by agar microdilution method. A digest of the protocol: as §2
Assay [11] concerns Staphylococcus aureus. In words: Antibacterial activity against efflux mediated macrolide resistant Staphylococcus aureus by agar microdilution method. A digest of the protocol: as §1

Molecules are shown by their SMILES. Values after ≈ are worked out from the molar mass of the structure shown.

As to `CC[C@H]1OC(=O)[C@H](C)[C@@H](O[C@H]2C[C@@](C)(OC)[C@@H](OCCNCCNc3cc4c(=O)c(C(=O)O)cn(C5CC5)c4cc3Cl)[C@H](C)O2)[C@H](C)[C@@H](O[C@@H]2O[C@H](C)C[C@H](N(C)C)[C@H]2O)[C@](C)(O)C[C@@H](C)CN(C)[C@H](C)[C@H]2OC(=O)O[C@@]21C`, the MIC in the assay with Streptococcus pyogenes [1] was not above 0.125 µg/mL; with Staphylococcus aureus [2], not below 64 µg/mL; against Streptococcus pyogenes [3] it was 2 µg/mL (≈ 1.78 µM); with Haemophilus influenzae, 2 µg/mL (≈ 1.78 µM); in the assay on Streptococcus pyogenes [4] it was 0.5 µg/mL (≈ 0.445 µM); in the assay on Streptococcus pneumoniae [5], not above 0.125 µg/mL. Also, the MIC with Staphylococcus aureus [6] is 64 µg/mL (≈ 57 µM); in the assay on Streptococcus pneumoniae [7], 64 µg/mL (≈ 57 µM); in the assay on Staphylococcus aureus [8], more than 64 µg/mL; with Moraxella catarrhalis it was 0.25 µg/mL (≈ 0.223 µM); in the assay on Streptococcus pyogenes [9] it was 0.5 µg/mL (≈ 0.445 µM); against Staphylococcus aureus [10], 2 µg/mL (≈ 1.78 µM). This compound showed an MIC in the assay with Staphylococcus aureus [11] of 4 µg/mL (≈ 3.56 µM).
For `CC[C@H]1OC(=O)[C@H](C)C(=O)[C@H](C)[C@@H](O[C@@H]2O[C@H](C)C[C@H](N(C)C)[C@H]2O)[C@](C)(OCC=Cc2cnc3ccccc3c2)C[C@@H](C)C(=O)[C@H](C)[C@H]2NC(=O)O[C@@]21C` [CETHROMYCIN], the MIC in the assay with Streptococcus pyogenes [1] was not above 0.125 µg/mL; against Staphylococcus aureus [2], not below 64 µg/mL; against Streptococcus pyogenes [3] it was 1 µg/mL (≈ 1.31 µM); against Haemophilus influenzae it was 1 µg/mL (≈ 1.31 µM); in the assay with Streptococcus pneumoniae [5], not above 0.125 µg/mL; against Staphylococcus aureus [6], 0.25 µg/mL (≈ 0.326 µM). The MIC in the assay on Staphylococcus aureus [8] was more than 64 µg/mL; against Moraxella catarrhalis, not above 0.125 µg/mL; with Staphylococcus aureus [10], not above 0.125 µg/mL; with Staphylococcus aureus [11] it was 0.25 µg/mL (≈ 0.326 µM).
With `CC[C@H]1OC(=O)[C@H](C)[C@@H](O[C@H]2C[C@@](C)(OC)[C@@H](OCCNCCOCCOCCNc3cc4c(=O)c(C(=O)O)cn(C5CC5)c4cc3Cl)[C@H](C)O2)[C@H](C)[C@@H](O[C@@H]2O[C@H](C)C[C@H](N(C)C)[C@H]2O)[C@](C)(O)C[C@@H](C)CN(C)[C@H](C)[C@H]2OC(=O)O[C@@]21C`, the MIC in the assay on Streptococcus pyogenes [1] was not above 0.125 µg/mL; in the assay with Staphylococcus aureus [2], not below 64 µg/mL; against Streptococcus pyogenes [3], 1 µg/mL (≈ 0.826 µM); against Haemophilus influenzae it was 1 µg/mL (≈ 0.826 µM); in the assay on Streptococcus pyogenes [4] it was 0.5 µg/mL (≈ 0.413 µM); against Streptococcus pneumoniae [5] it was not above 0.125 µg/mL. The MIC in the assay with Staphylococcus aureus [6] came to 64 µg/mL (≈ 52.9 µM); against Streptococcus pneumoniae [7], 64 µg/mL (≈ 52.9 µM); in the assay with Staphylococcus aureus [8], 32 µg/mL (≈ 26.4 µM); against Moraxella catarrhalis, 0.5 µg/mL (≈ 0.413 µM); in the assay on Staphylococcus aureus [10], 2 µg/mL (≈ 1.65 µM); with Staphylococcus aureus [11], 2 µg/mL (≈ 1.65 µM).
Consider `CC[C@H]1OC(=O)[C@H](C)[C@@H](O[C@H]2C[C@@](C)(OC)[C@@H](OCCN3CCN(c4ccc5c(c4)c(=O)c(C(=O)O)cn5CC)CC3)[C@H](C)O2)[C@H](C)[C@@H](O[C@@H]2O[C@H](C)C[C@H](N(C)C)[C@H]2O)[C@](C)(O)C[C@@H](C)CN(C)[C@H](C)[C@@H](O)[C@]1(C)O`, for which the MIC in the assay with Streptococcus pyogenes [1] is not above 0.125 µg/mL; against Staphylococcus aureus [2], not below 64 µg/mL; against Streptococcus pyogenes [3] it was 64 µg/mL (≈ 59.5 µM); against Haemophilus influenzae, 8 µg/mL (≈ 7.43 µM); in the assay on Streptococcus pyogenes [4] it was 0.5 µg/mL (≈ 0.465 µM); against Streptococcus pneumoniae [5], not above 0.125 µg/mL. Also, the MIC against Staphylococcus aureus [6] stood at 64 µg/mL (≈ 59.5 µM); against Streptococcus pneumoniae [7], 64 µg/mL (≈ 59.5 µM); with Staphylococcus aureus [8] it was 64 µg/mL (≈ 59.5 µM); with Moraxella catarrhalis, 4 µg/mL (≈ 3.72 µM); in the assay with Streptococcus pyogenes [9], 0.25 µg/mL (≈ 0.232 µM); in the assay with Staphylococcus aureus [10], 2 µg/mL (≈ 1.86 µM). In the assay on Staphylococcus aureus [11], the MIC is 4 µg/mL (≈ 3.72 µM).
As for `CC[C@H]1OC(=O)[C@H](C)[C@@H](O[C@H]2C[C@@](C)(OC)[C@@H](OCCNCCOCCOCCNc3cc4c(=O)c(C(=O)O)cn(C5CC5)c4cc3Cl)[C@H](C)O2)[C@H](C)[C@@H](O[C@@H]2O[C@H](C)C[C@H](N(C)C)[C@H]2O)[C@](C)(O)C[C@@H](C)CN(C)[C@H](C)[C@@H](O)[C@]1(C)O`, the MIC is not above 0.125 µg/mL against Streptococcus pyogenes [1]; not below 64 µg/mL against Staphylococcus aureus [2]; 2 µg/mL (≈ 1.69 µM) against Streptococcus pyogenes [3]; 4 µg/mL (≈ 3.38 µM) against Haemophilus influenzae; 2 µg/mL (≈ 1.69 µM) against Streptococcus pyogenes [4]; not above 0.125 µg/mL with Streptococcus pneumoniae [5]. For the same compound, the MIC came to 64 µg/mL (≈ 54 µM) with Staphylococcus aureus [6]; 64 µg/mL (≈ 54 µM) in the assay on Streptococcus pneumoniae [7]; 32 µg/mL (≈ 27 µM) in the assay with Staphylococcus aureus [8]; 1 µg/mL (≈ 0.844 µM) against Moraxella catarrhalis; 4 µg/mL (≈ 3.38 µM) with Staphylococcus aureus [10]; 1 µg/mL (≈ 0.844 µM) against Staphylococcus aureus [11].
